From ChEMBL document CHEMBL4680111, “Target Validation and Identification of Novel Boronate Inhibitors of the Plasmodium falciparum Proteasome” (J Med Chem, 2018)
Calls of active or inactive are those of the source. The calls are words filed in the database; no cut-off is given here.

Key:
[1] = Inhibition of Plasmodium falciparum 20S proteasome beta 1 subunit caspase-like activity using fluorogenic peptide Ac-nLPnLD-AMC as substrate in presence of PA28alpha incubated for 1 to 2 hrs by fluorescence microplate reader assay
[2] = molecular target: T1, Proteasome subunit beta type-8 (Homo sapiens) (UniProt P28062); assay: Inhibition of human 20S immunoproteasome beta 5 subunit assessed as inhibition of BMV037 probe labeling at 1 to 10 uM incubated for 1 hr by SDS-PAGE analysis; settings: dose 1-10 µM
T1 sequence (whole entry): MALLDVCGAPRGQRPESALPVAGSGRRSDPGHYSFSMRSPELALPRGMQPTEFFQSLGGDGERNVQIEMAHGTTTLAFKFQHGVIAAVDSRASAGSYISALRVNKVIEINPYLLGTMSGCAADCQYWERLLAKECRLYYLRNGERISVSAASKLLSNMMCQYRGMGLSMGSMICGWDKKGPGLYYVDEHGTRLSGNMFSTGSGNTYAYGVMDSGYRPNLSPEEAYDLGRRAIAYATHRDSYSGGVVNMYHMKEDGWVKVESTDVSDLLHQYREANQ
In short: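 Purified human immuno-20S (20 nM) was incubated with compound at 37°C for 1 h, then labelled with 10 µM BMV037 at 37°C for 2 h. Samples were run on 4-12% Bis-Tris gel with MES buffer, and active subunits were visualised by Cy5 fluorescence.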

[3] = Inhibition of Plasmodium falciparum 20S proteasome beta 5 subunit chymotrypsin-like activity using fluorogenic peptide Ac-WLA-AMC as substrate in presence of PA28alpha incubated for 1 to 2 hrs by fluorescence microplate reader assay
[4] = system: Plasmodium falciparum 3D7; assay: Inhibition of 20S proteasome beta 5 subunit in bortezomib-resistant Plasmodium falciparum 3D7 assessed as inhibition of BMV037 probe labeling at 1 to 10 uM incubated for 1 hr by SDS-PAGE analysis; settings: dose 1-10 µM
[5] = molecular target: T2, Proteasome subunit beta type-8 (Homo sapiens, UniProt P28062); assay: Inhibition of human 20S immunoproteasome beta 5 subunit chymotrypsin-like activity using fluorogenic peptide Ac-WLA-AMC as substrate in presence of PA28alpha incubated for 1 to 2 hrs by fluorescence microplate reader assay
T2 sequence (P28062 whole entry): T1 sequence (whole entry)

[6] = molecular target: T3, Proteasome subunit beta type-10 (Homo sapiens, UniProt P40306); assay: Inhibition of human 20S immunoproteasome beta 2 subunit trypsin-like activity using fluorogenic peptide Ac-WLR-AMC as substrate in presence of PA28alpha incubated for 1 to 2 hrs by fluorescence microplate reader assay
T3 sequence (P40306 whole entry): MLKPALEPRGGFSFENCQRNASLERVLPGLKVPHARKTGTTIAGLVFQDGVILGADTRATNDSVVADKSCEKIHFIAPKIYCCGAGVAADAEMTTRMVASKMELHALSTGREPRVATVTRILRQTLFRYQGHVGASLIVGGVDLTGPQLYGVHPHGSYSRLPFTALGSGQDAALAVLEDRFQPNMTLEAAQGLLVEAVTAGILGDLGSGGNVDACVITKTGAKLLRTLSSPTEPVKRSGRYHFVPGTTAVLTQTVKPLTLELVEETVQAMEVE

[7] = Inhibition of Plasmodium falciparum 20S proteasome beta 2 subunit trypsin-like activity using fluorogenic peptide Ac-WLR-AMC as substrate in presence of PA28alpha incubated for 1 to 2 hrs by fluorescence microplate reader assay
[8] = molecular target: T4, Proteasome subunit beta type-6 (Homo sapiens, UniProt P28072); assay: Inhibition of human 20S constitutive proteasome beta 1 subunit caspase-like activity using fluorogenic peptide Ac-nLPnLD-AMC as substrate in presence of PA28alpha incubated for 1 to 2 hrs by fluorescence microplate reader assay
T4 sequence (P28072 whole entry): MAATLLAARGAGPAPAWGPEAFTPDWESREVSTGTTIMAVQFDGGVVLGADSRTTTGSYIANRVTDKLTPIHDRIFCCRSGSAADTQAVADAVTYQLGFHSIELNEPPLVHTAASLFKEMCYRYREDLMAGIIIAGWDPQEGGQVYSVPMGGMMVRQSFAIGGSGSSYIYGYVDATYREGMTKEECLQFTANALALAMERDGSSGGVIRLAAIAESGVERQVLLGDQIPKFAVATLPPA

Plasmodium falciparum [9] = assay: Antiplasmodial activity against DHA-sensitive and sorbitol synchronized ring stage forms of Plasmodium falciparum Cam3.II^rev expressing K13 wild-type genotype assessed as reduction in parasitemia incubated for 3 hrs by pulse exposure based Syto-61 staining dye based flow cytometry analysis; type: functional; settings: read-out: LD50 (the source's name)
In short: (§1)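 Tightly synchronized early-ring parasites (1-3 h post-invasion) exposed to compound for 3 h, then viability assessed in the next cycle. Cells stained with 2 µM Syto-61 and parasitemia read by flow cytometry, normalized to untreated and kill controls (2 µM DHA, 48-72 h). Mean ± SEM of three independent experiments.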

Plasmodium falciparum [10] = assay: Antiplasmodial activity against DHA-resistant and sorbitol synchronized ring stage forms of Plasmodium falciparum Cam3.II^R539T expressing K13 mutant assessed as reduction in parasitemia incubated for 3 hrs by pulse exposure based Syto-61 staining dye based flow cytometry analysis; type: functional; settings: read-out: LD50 (the source's name); in short: as §1
[11] = molecular target: T5, Proteasome Macropain subunit MB1 (Homo sapiens, UniProt P28074); assay: Inhibition of human 20S constitutive proteasome beta 5 subunit chymotrypsin-like activity using fluorogenic peptide Ac-WLA-AMC as substrate in presence of PA28alpha incubated for 1 to 2 hrs by fluorescence microplate reader assay
T5 sequence (P28074 whole entry): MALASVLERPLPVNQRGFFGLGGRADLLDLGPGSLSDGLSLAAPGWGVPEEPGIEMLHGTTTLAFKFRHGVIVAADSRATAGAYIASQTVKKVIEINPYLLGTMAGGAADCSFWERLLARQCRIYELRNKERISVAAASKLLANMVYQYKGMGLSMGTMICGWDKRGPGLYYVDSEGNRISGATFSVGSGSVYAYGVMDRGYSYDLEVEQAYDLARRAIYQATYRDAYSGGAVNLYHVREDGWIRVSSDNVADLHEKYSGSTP

[12] = Selectivity index, ratio of LD50 for cytotoxicity against human HepG2 cells to LD50 for antiplasmodial activity against Plasmodium falciparum 3D7 sorbitol-treated ring stage; type: toxicity, cell-based; settings: read-out: Selectivity Index
Plasmodium falciparum [13] = assay: Antiplasmodial activity against sorbitol synchronized ring stage Plasmodium falciparum 3D7 assessed as reduction in parasitemia incubated for 72 hrs by Syto-61 staining dye based flow cytometry analysis; type: functional; settings: read-out: LD50 (the source's name)
In short: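 Sorbitol-treated ring-stage parasites in O+ human erythrocytes were incubated with compound for 72 h, and viability was read in the second cycle. Read-out was Syto-61 (2 µM) flow cytometry of parasitemia, normalized to untreated and 2 µM DHA-killed controls. Mean ± SEM of three independent experiments.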

Structure (SMILES)	IC50 [1] [nM]	inhibition [2]	IC50 [3] [nM]	inhibition [4]	IC50 [5] [nM]	IC50 [6] [nM]	IC50 [7] [nM]	IC50 [8] [nM]	LC50 (Plasmodium falciparum [9]) [nM]	LC50 (Plasmodium falciparum [10]) [nM]	IC50 [11] [nM]	selectivity ratio [12]	LC50 (Plasmodium falciparum [13]) [nM]
Cc1ccc(S(=O)(=O)N[C@@H](CC(=O)NCC(C)(C)C)C(=O)N[C@@H](Cc2ccccc2)C(=O)N[C@@H](CC(C)C)B(O)O)cc1	1780	Active	16	Active	5	130	70	1600	210	190	9	4	65
CC(=O)N1CCC[C@@H]1C(=O)N[C@@H](C)C(=O)N[C@@H](Cc1ccccc1)B(O)O	3190	Active	1500	Active	28	> 10000	> 10000	3400	900	820	220	56	120
CC(C)C[C@H](NC(=O)[C@H](Cc1ccccc1)NC(=O)Cc1ccc(O)cc1)B(O)O	600	Active	10	inactive	1.3	300	60	52	180	160	1.4	0.7	61
